Experimental data of several laboratories.
Compare with care: the assays were run in different laboratories.
Target: Tyrosine-protein kinase ABL2 (ABL2, Homo sapiens, UniProt P42684)

| SMILES | observed | mode | method | tested at | measurement | result |
| --- | --- | --- | --- | --- | --- | --- |
| C#Cc1n[nH]c2c(-c3cn([C@@H](C)c4ccccn4)c(=O)[nH]c3=O)cc(F)cc12 | enzyme activity | inhibitor | – | 0.1 µM | inhibition | 5.9% |
| COc1ncccc1-c1cnn2ccc(N3CCN(C(=O)OC(C)C)CC3)nc12 | binding | – | competition with immobilised ligand | 1 µM | remaining binding | 100% |
| Nc1ncc(-c2nc(N3CCOCC3)nc(N3CCOCC3)n2)c(C(F)F)n1 | binding | – | competition with immobilised ligand | 10 µM | remaining binding | 99% |
| O=c1[nH]c2ccccc2n1C1CCN(Cc2ccc(-c3[nH]c4cc5ncnc5cc4nc3-c3ccccc3)cc2)CC1 | cell-free assay | – | – | 0.5 µM | remaining signal | 96.8% |
| Cn1cncc1[C@](O)(COc1ccc(C#N)cc1-c1ccc(OC(F)(F)F)cc1)c1ccc(C#N)cc1 | cell-free assay | – | competition with immobilised ligand | 1 µM | remaining binding | 83% |
| C#Cc1n[nH]c2c(-c3cn([C@@H](C)c4ccccc4)c(=O)[nH]c3=O)cc(F)cc12 | enzyme activity | inhibitor | – | 0.1 µM | inhibition | 2.4% |
| CC(C)(C)c1cc(C=C(C#N)C#N)cc(Br)c1O | enzyme activity | inhibitor | – | 0.5 µM | remaining activity | 57.1% |
| Cn1cc(-c2cccc(N3CCc4c(sc5c4CC(C)(C)C5)C3=O)c2CO)cc(Nc2ccncn2)c1=O | enzyme activity | inhibitor | – | 1 µM | inhibition | 4% |
| Cc1nn(C)cc1-c1nc2c(N3CCN(Cc4ccc(Cl)cc4)CC3)c(Cl)cnc2[nH]1 | binding | – | competition with immobilised ligand | 1 µM | remaining binding | 100% |
| COc1cc(Nc2ncc(F)c(Nc3ccc4c(n3)NC(=O)C(C)(C)O4)n2)cc(OC)c1OC | binding | – | competition with immobilised ligand | 10 µM | inhibition | 77% |
| Cn1cc(-c2cc(F)cc(N3CCn4c(cc5c4CCCC5)C3=O)c2CO)cc(Nc2ccc(N3CCN(C4COC4)CC3)cn2)c1=O | enzyme activity | inhibitor | – | 0.1 µM | inhibition | 11% |
